In the RNAGym collection of RNA variant scans (doi:10.1126/science.aae0568):
Variants at the floor of the assay were thinned out.

B1: tRNA (parent)
chain: GUUCCGUUGGCGUAAUGGUAACGCGUCUCCCUCCUAAGGAGAAGACUGCGGGUUCGAGUCCCGUACGGAACG

Variants of: B1
Test: yeast fitness relative to wild type (ratio to wild type); higher = fitter; tRNA-Arg(CCU), competitive growth, 37 C, YPD
How it was run: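 Amplicons of the tRNA-Arg(CCU) gene were sequenced, 100-nucleotide paired-end, from the start population and from each end population of a pooled yeast competition. The competition, in six parallel replicates, lasted 24 hours in YPD at 37°C. Fitness relative to wild type was calculated from changes in genotype frequencies. Genotypes had to have ≥ 100 starting reads, and estimates < 0.5 were set to 0.5.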

A14U G52A G63C G67C A69U and A14U G52C C66U cannot be ordered by yeast fitness: no more than 0.5 for the first, no more than 0.5 for the second.

Going from A14U G52U to A14U G56A G67A, the yeast fitness falls from 0.592 to no more than 0.5.

Compared with A14U G58A, A14U G63A is lower in yeast fitness: 0.629 for the first, no more than 0.5 for the second.

Compared with A14U G63C, A14U G67C is higher in yeast fitness: no more than 0.5 for the first, 0.729 for the second.

First: A14U G67U
Second: A14U G68A
The yeast fitness of the first is lower: 0.562 for the first, 0.721 for the second.

Compared with A14U G68C, A14U G68C A69C is lower in yeast fitness: 0.694 for the first, no more than 0.5 for the second.

Compared with A14U G68C A70G, A14U U16A is higher in yeast fitness: no more than 0.5 for the first, 0.667 for the second.

A14U U16A C22U C24A and A14U U16A C27G A40U cannot be ordered by yeast fitness: no more than 0.5 for the first, no more than 0.5 for the second.

A14U U16A C27G A40U C49G A65U and A14U U16A C33G A45C A69U cannot be ordered by yeast fitness: no more than 0.5 for the first, no more than 0.5 for the second.

A14U U16A U26G C29G and A14U U16C A42U cannot be ordered by yeast fitness: no more than 0.5 for the first, no more than 0.5 for the second.

Compared with A14U U16G U19A, A14U U16G U19A A42G C61G is higher in yeast fitness: no more than 0.5 for the first, 0.535 for the second.

Going from A14U U19A A36C G63A to A14U U19A C24U C55G A70U, the yeast fitness falls from 0.586 to 0.532.

First: A14U U19A C55A C61G
Second: A14U U19A C60G A70G
The yeast fitness of the first is lower: no more than 0.5 for the first, 0.531 for the second.

Compared with A14U U19A G23A A43C U47C A57C, A14U U19A G23C C29A C66A is higher in yeast fitness: no more than 0.5 for the first, 0.549 for the second.

First: A14U U26A A42G U59G C60U
Second: A14U U26A A45U U53C
The yeast fitness of the first is lower: no more than 0.5 for the first, 0.597 for the second.

Going from A14U U26A C30U A69C to A14U U26C, the yeast fitness rises from no more than 0.5 to 0.698.

Going from A14U U26C A42U to A14U U26C A42U C49U, the yeast fitness falls from 0.676 to 0.536.

A14U U26C A42U C60G and A14U U26C C49A cannot be ordered by yeast fitness: no more than 0.5 for the first, no more than 0.5 for the second.

Going from A14U U26G to A14U U26G A36G C60A, the yeast fitness falls from 0.675 to no more than 0.5.

A14U U26G A37C and A14U U26G C33A A40U A69U cannot be ordered by yeast fitness: no more than 0.5 for the first, no more than 0.5 for the second.

A14U U26G C55G and A14U U26G G39C A70U cannot be ordered by yeast fitness: no more than 0.5 for the first, no more than 0.5 for the second.

Compared with A14U U28A, A14U U28C A70C is lower in yeast fitness: 0.579 for the first, no more than 0.5 for the second.

Going from A14U U28C C49U G50A C61G A69C to A14U U32C A37G C49U, the yeast fitness falls from 0.621 to no more than 0.5.

A14U U32C U53A C55A and A14U U32G G52A G63C cannot be ordered by yeast fitness: no more than 0.5 for the first, no more than 0.5 for the second.

Going from A14U U35A A43C to A14U U35C, the yeast fitness rises from no more than 0.5 to 0.601.

First: A14U U35G
Second: A14U U47A
The yeast fitness of the first is lower: no more than 0.5 for the first, 0.575 for the second.

A14U U47A C61A and A14U U47A G67A cannot be ordered by yeast fitness: no more than 0.5 for the first, no more than 0.5 for the second.

A14U U47G A65U and A14U U53A A65U cannot be ordered by yeast fitness: no more than 0.5 for the first, no more than 0.5 for the second.

Compared with A14U U53G C61U A70G, A15C A20C C29A A57G is higher in yeast fitness: no more than 0.5 for the first, 0.561 for the second.

A15C A20C C55G A70G and A15C A20C G39C cannot be ordered by yeast fitness: no more than 0.5 for the first, no more than 0.5 for the second.

First: A15C A20C G41C
Second: A15C A20G
The yeast fitness of the first is lower: no more than 0.5 for the first, 0.78 for the second.

A15C A20G A21G A57U and A15C A20G C29G cannot be ordered by yeast fitness: no more than 0.5 for the first, no more than 0.5 for the second.

A15C A20G C31U A42C and A15C A20G C62U U64G cannot be ordered by yeast fitness: no more than 0.5 for the first, no more than 0.5 for the second.

A15C A20G G23A C46A C49G A65U A70U and A15C A20G G23A C46A C49G G50A A65U A70U cannot be ordered by yeast fitness: no more than 0.5 for the first, no more than 0.5 for the second.

A15C A20G G25C C29U U35C A43U and A15C A20G G51A cannot be ordered by yeast fitness: no more than 0.5 for the first, no more than 0.5 for the second.

First: A15C A20U
Second: A15C A20U C30A C31G
The yeast fitness of the first is higher: 0.63 for the first, no more than 0.5 for the second.

First: A15C A20U C31G
Second: A15C A20U C31G G48C A65U
The yeast fitness of the first is higher: 0.562 for the first, no more than 0.5 for the second.

Going from A15C A21C A36U U47C G63A to A15C A21C A36U U47C G63A G68A, the yeast fitness falls from 0.578 to no more than 0.5.

A15C A21C A40C U59G C60G and A15C A21C A45U C61U C66U cannot be ordered by yeast fitness: no more than 0.5 for the first, no more than 0.5 for the second.

Going from A15C A21C G38C G63C A70U to A15C A21G A36G C49U G67U, the yeast fitness falls from 0.513 to no more than 0.5.

A15C A21G C22U A57U and A15C A21G C22U C49U cannot be ordered by yeast fitness: no more than 0.5 for the first, no more than 0.5 for the second.

A15C A21G C27G and A15C A21G C27G A69U cannot be ordered by yeast fitness: no more than 0.5 for the first, no more than 0.5 for the second.
